Reference: ChEMBL document CHEMBL3407460, “Synthesis of novel thiazole-based 8,9-dihydro-7H-pyrimido[4,5-b][1,4]diazepines as potential antitumor and antifungal agents” (2015)
≈ marks a conversion by molar mass, not a printed value. Each block holds one molecule with its values, some of them ahead of it.

Key:
Type in all cases: functional
Cryptococcus neoformans [1] = test: Antifungal activity against Cryptococcus neoformans ATCC 32264 after 48 hrs by broth microdilution method; conditions: ATCC 32264, 48 h; for MIC: read-out: MIC100
Cryptococcus neoformans [2] = test: Antifungal activity against Cryptococcus neoformans IM 983040 clinical isolate after 48 hrs by broth microdilution method; conditions: IM 983040, 48 h; for MIC: read-out: MIC100
Summary of the method: (§1)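 Clinical isolates from the Malbrán Institute were grown on Sabouraud-chloramphenicol agar for 48 h at 30 °C, kept on Sabouraud-dextrose agar and subcultured every 15 days. M27-A3 RPMI-1640 microdilution used 1–5 × 10^3 CFU/mL, 48 h at 30 °C, OD405 read, triplicate. Endpoints MIC100, MIC80 and MIC50 were taken from % inhibition dose-response curves.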

Cryptococcus neoformans [3] = test: Antifungal activity against Cryptococcus neoformans IM 972724 clinical isolate after 48 hrs by broth microdilution method; conditions: IM 972724, 48 h; for MIC: read-out: MIC100; summary of the method: as §1
Cryptococcus neoformans [4] = test: Antifungal activity against Cryptococcus neoformans IM 042074 clinical isolate after 48 hrs by broth microdilution method; conditions: IM 042074, 48 h; for MIC: read-out: MIC100; summary of the method: as §1
Cryptococcus neoformans [5] = test: Antifungal activity against Cryptococcus neoformans IM 983036 clinical isolate after 48 hrs by broth microdilution method; conditions: IM 983036, 48 h; for MIC: read-out: MIC100; summary of the method: as §1
Cryptococcus neoformans [6] = test: Antifungal activity against Cryptococcus neoformans IM 972751 clinical isolate after 48 hrs by broth microdilution method; conditions: IM 972751, 48 h; for MIC: read-out: MIC100; summary of the method: as §1
Cryptococcus neoformans [7] = test: Antifungal activity against Cryptococcus neoformans IM 031631 clinical isolate after 48 hrs by broth microdilution method; conditions: IM 031631, 48 h; for MIC: read-out: MIC100; summary of the method: as §1
Cryptococcus neoformans [8] = test: Antifungal activity against Cryptococcus neoformans IM 961951 clinical isolate after 48 hrs by broth microdilution method; conditions: IM 961951, 48 h; for MIC: read-out: MIC100; summary of the method: as §1
Candida albicans [9] = test: Antifungal activity against Candida albicans ATCC 10231 assessed as growth inhibition at 250 ug/ml after 48 hrs by broth microdilution method; conditions: ATCC 10231, 48 h
Summary of the method: (§2)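 CLSI M27-A3 broth microdilution in RPMI-1640. Compound stocks were made in DMSO (final at most 1%) and tested at final levels of 250 to 0.98. Inoculum was 1–5 × 10^3 CFU/mL, incubated 48 h at 30 °C in a moist, dark chamber. Growth and sterility control wells were included.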

Candida albicans [10] = test: Antifungal activity against Candida albicans ATCC 10231 assessed as growth inhibition at 125 ug/ml after 48 hrs by broth microdilution method; conditions: ATCC 10231, 48 h; summary of the method: as §2
Candida albicans [11] = test: Antifungal activity against Candida albicans ATCC 10231 assessed as growth inhibition at 62.5 ug/ml after 48 hrs by broth microdilution method; conditions: ATCC 10231, 48 h; summary of the method: as §2
Candida albicans [12] = test: Antifungal activity against Candida albicans ATCC 10231 assessed as growth inhibition at 31.25 ug/ml after 48 hrs by broth microdilution method; conditions: ATCC 10231, 48 h; summary of the method: as §2
Candida albicans [13] = test: Antifungal activity against Candida albicans ATCC 10231 assessed as growth inhibition at 15.62 ug/ml after 48 hrs by broth microdilution method; conditions: ATCC 10231, 48 h; summary of the method: as §2
Candida albicans [14] = test: Antifungal activity against Candida albicans ATCC 10231 assessed as growth inhibition at 7.81 ug/ml after 48 hrs by broth microdilution method; conditions: ATCC 10231, 48 h; summary of the method: as §2
Candida albicans [15] = test: Antifungal activity against Candida albicans ATCC 10231 assessed as growth inhibition at 3.9 ug/ml after 48 hrs by broth microdilution method; conditions: ATCC 10231, 48 h; summary of the method: as §2
Cryptococcus neoformans [16] = test: Antifungal activity against Cryptococcus neoformans ATCC 32264 assessed as growth inhibition at 250 ug/ml after 48 hrs by broth microdilution method; conditions: ATCC 32264, 48 h; summary of the method: as §2
Cryptococcus neoformans [17] = test: Antifungal activity against Cryptococcus neoformans ATCC 32264 assessed as growth inhibition at 125 ug/ml after 48 hrs by broth microdilution method; conditions: ATCC 32264, 48 h; summary of the method: as §2
Cryptococcus neoformans [18] = test: Antifungal activity against Cryptococcus neoformans ATCC 32264 assessed as growth inhibition at 62.5 ug/ml after 48 hrs by broth microdilution method; conditions: ATCC 32264, 48 h; summary of the method: as §2
Cryptococcus neoformans [19] = test: Antifungal activity against Cryptococcus neoformans ATCC 32264 assessed as growth inhibition at 31.25 ug/ml after 48 hrs by broth microdilution method; conditions: ATCC 32264, 48 h; summary of the method: as §2
Cryptococcus neoformans [20] = test: Antifungal activity against Cryptococcus neoformans ATCC 32264 assessed as growth inhibition at 15.62 ug/ml after 48 hrs by broth microdilution method; conditions: ATCC 32264, 48 h; summary of the method: as §2
Cryptococcus neoformans [21] = test: Antifungal activity against Cryptococcus neoformans ATCC 32264 assessed as growth inhibition at 7.81 ug/ml after 48 hrs by broth microdilution method; conditions: ATCC 32264, 48 h; summary of the method: as §2
Cryptococcus neoformans [22] = test: Antifungal activity against Cryptococcus neoformans ATCC 32264 assessed as growth inhibition at 3.9 ug/ml after 48 hrs by broth microdilution method; conditions: ATCC 32264, 48 h; summary of the method: as §2
Cryptococcus neoformans [23] = test: Antifungal activity against Cryptococcus neoformans IM 00319 clinical isolate after 48 hrs by broth microdilution method; conditions: IM 00319, 48 h
Summary of the method: (§3)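 Clinical isolates from the Malbrán Institute were grown on Sabouraud-chloramphenicol agar for 48 h at 30 °C, kept on Sabouraud-dextrose agar and subcultured every 15 days. Endpoints MIC100, MIC80 and MIC50 were taken from % inhibition dose-response curves.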

Cryptococcus neoformans [24] = test: Antifungal activity against Cryptococcus neoformans IM 031706 clinical isolate after 48 hrs by broth microdilution method; conditions: IM 031706, 48 h; summary of the method: as §3
Cryptococcus neoformans [25] = test: Antifungal activity against Cryptococcus neoformans IM 052470 clinical isolate after 48 hrs by broth microdilution method; conditions: IM 052470, 48 h; summary of the method: as §3

SMILES: C[C@@H]1[C@H](O)[C@@H](C)/C=C/C=C/C=C/C=C/C=C/C=C/C=C/[C@H](O[C@@H]2O[C@H](C)[C@@H](O)[C@H](N)[C@@H]2O)C[C@@H]2O[C@](O)(C[C@@H](O)C[C@@H](O)[C@H](O)CC[C@@H](O)C[C@@H](O)CC(=O)O[C@H]1C)C[C@H](O)[C@H]2C(=O)O [AMPHOTERICIN B]
MIC (Cryptococcus neoformans [1]): 0.12 µg/mL (≈ 0.13 µM)
MIC (Cryptococcus neoformans [2]): 0.25 µg/mL (≈ 0.271 µM)
MIC (Cryptococcus neoformans [3]): 0.25 µg/mL (≈ 0.271 µM)
MIC (Cryptococcus neoformans [4]): 0.12 µg/mL (≈ 0.13 µM)
MIC (Cryptococcus neoformans [5]): 0.25 µg/mL (≈ 0.271 µM)
MIC (Cryptococcus neoformans [6]): 1 µg/mL (≈ 1.08 µM)
MIC (Cryptococcus neoformans [7]): 0.12 µg/mL (≈ 0.13 µM)
MIC (Cryptococcus neoformans [8]): 1 µg/mL (≈ 1.08 µM)

MIC50 (Cryptococcus neoformans [1]): 7.8 µg/mL (≈ 17.7 µM)
MIC80 (Cryptococcus neoformans [1]): 15.6 µg/mL (≈ 35.4 µM)
MIC (Cryptococcus neoformans [1]): 15.6 µg/mL (≈ 35.4 µM)
MIC50 (Cryptococcus neoformans [2]): 31.2 µg/mL (≈ 70.8 µM)
MIC80 (Cryptococcus neoformans [2]): 31.2 µg/mL (≈ 70.8 µM)
MIC (Cryptococcus neoformans [2]): 31.2 µg/mL (≈ 70.8 µM)
MIC50 (Cryptococcus neoformans [3]): 7.8 µg/mL (≈ 17.7 µM)
MIC80 (Cryptococcus neoformans [3]): 15.6 µg/mL (≈ 35.4 µM)
MIC (Cryptococcus neoformans [3]): 15.6 µg/mL (≈ 35.4 µM)
MIC50 (Cryptococcus neoformans [4]): 15.6 µg/mL (≈ 35.4 µM)
MIC80 (Cryptococcus neoformans [4]): 31.2 µg/mL (≈ 70.8 µM)
MIC (Cryptococcus neoformans [4]): 31.2 µg/mL (≈ 70.8 µM)
MIC50 (Cryptococcus neoformans [5]): 15.6 µg/mL (≈ 35.4 µM)
MIC80 (Cryptococcus neoformans [5]): 15.6 µg/mL (≈ 35.4 µM)
MIC (Cryptococcus neoformans [5]): 31.2 µg/mL (≈ 70.8 µM)
MIC50 (Cryptococcus neoformans [23]): 7.8 µg/mL (≈ 17.7 µM)
MIC80 (Cryptococcus neoformans [23]): 15.6 µg/mL (≈ 35.4 µM)
MIC (Cryptococcus neoformans [23]; read-out: MIC100): 15.6 µg/mL (≈ 35.4 µM)
MIC50 (Cryptococcus neoformans [6]): 31.2 µg/mL (≈ 70.8 µM)
MIC80 (Cryptococcus neoformans [6]): 31.2 µg/mL (≈ 70.8 µM)
MIC (Cryptococcus neoformans [6]): 62.5 µg/mL (≈ 142 µM)
MIC50 (Cryptococcus neoformans [7]): 7.8 µg/mL (≈ 17.7 µM)
MIC80 (Cryptococcus neoformans [7]): 15.6 µg/mL (≈ 35.4 µM)
MIC (Cryptococcus neoformans [7]): 31.2 µg/mL (≈ 70.8 µM)
MIC50 (Cryptococcus neoformans [24]): 7.8 µg/mL (≈ 17.7 µM)
MIC80 (Cryptococcus neoformans [24]): 31.2 µg/mL (≈ 70.8 µM)
MIC (Cryptococcus neoformans [24]; read-out: MIC100): 62.5 µg/mL (≈ 142 µM)
MIC50 (Cryptococcus neoformans [8]): 7.8 µg/mL (≈ 17.7 µM)
MIC80 (Cryptococcus neoformans [8]): 15.6 µg/mL (≈ 35.4 µM)
MIC (Cryptococcus neoformans [8]): 15.6 µg/mL (≈ 35.4 µM)
MIC50 (Cryptococcus neoformans [25]): 15.6 µg/mL (≈ 35.4 µM)
MIC80 (Cryptococcus neoformans [25]): 31.2 µg/mL (≈ 70.9 µM)
MIC (Cryptococcus neoformans [25]; read-out: MIC100): 62.5 µg/mL (≈ 142 µM)
SMILES: Nc1nc(N)c2c(n1)NC(c1sc(Cl)nc1Cl)CC(c1ccc(Cl)cc1)=N2 (stereo unspecified)
inhibition at 250 µg/mL (Candida albicans [9]): 100%
inhibition at 125 µg/mL (Candida albicans [10]): 100%
inhibition at 62.5 µg/mL (Candida albicans [11]): 100%
inhibition at 31.25 µg/mL (Candida albicans [12]): 100%
inhibition at 15.62 µg/mL (Candida albicans [13]): 100%
inhibition at 7.81 µg/mL (Candida albicans [14]): 48.3%
inhibition at 3.9 µg/mL (Candida albicans [15]): 22.2%
inhibition at 250 µg/mL (Cryptococcus neoformans [16]): 78.7%
inhibition at 125 µg/mL (Cryptococcus neoformans [17]): 58.2%
inhibition at 62.5 µg/mL (Cryptococcus neoformans [18]): 40.5%
inhibition at 31.25 µg/mL (Cryptococcus neoformans [19]): 30.5%
inhibition at 15.62 µg/mL (Cryptococcus neoformans [20]): 13.1%
inhibition at 7.81 µg/mL (Cryptococcus neoformans [21]): 3.56%
inhibition at 3.9 µg/mL (Cryptococcus neoformans [22]): 0%
MFC (Cryptococcus neoformans [1]): 31.2 µg/mL (≈ 70.8 µM)
MFC (Cryptococcus neoformans [2]): 62.5 µg/mL (≈ 142 µM)
MFC (Cryptococcus neoformans [3]): 31.2 µg/mL (≈ 70.8 µM)
MFC (Cryptococcus neoformans [4]): 62.5 µg/mL (≈ 142 µM)
MFC (Cryptococcus neoformans [5]): 31.2 µg/mL (≈ 70.8 µM)
MFC (Cryptococcus neoformans [23]): 31.2 µg/mL (≈ 70.8 µM)
MFC (Cryptococcus neoformans [6]): 62.5 µg/mL (≈ 142 µM)
MFC (Cryptococcus neoformans [7]): 62.5 µg/mL (≈ 142 µM)
MFC (Cryptococcus neoformans [24]): 62.5 µg/mL (≈ 142 µM)
MFC (Cryptococcus neoformans [8]): 62.5 µg/mL (≈ 142 µM)
MFC (Cryptococcus neoformans [25]): 62.5 µg/mL (≈ 142 µM)
